What was measured:
[1] = Cytotoxicity against african green monkey Vero cells after 72 hrs by MTT assay; assay type: cell-based; details: chlorocebus sabaeus
Outline: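 Vero cells grown in DMEM with 5% FBS, penicillin/streptomycin, 37 °C, 5% CO2; monolayers of about 10^4 cells exposed to several compound concentrations for 72 h. MTT solution (1 mg/mL) then added to assess viability. CC50 obtained by linear regression of dose-response curves; duplicates, at least three independent experiments.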

[2] = target: Human immunodeficiency virus type 1 reverse transcriptase (Human immunodeficiency virus 1, UniProt Q72547); experiment: Inhibition of polymerase activity of HIV1 recombinant reverse transcriptase expressed in Escherichia coli
Outline: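 Recombinant HIV-1 RT (66 kDa) expressed in E. coli from plasmid pUC12N, partly purified by Sephadex G-25; compounds tested at different concentrations (0.01-50). Reaction: 50 mM Tris-HCl pH 7.8, 6 mM MgCl2, 1 mM DTT, 50 mM KCl, dTTP plus [3H]dTTP, poly(rA)·oligo(dT), 1 U enzyme; 37 °C, 30 min; stopped with ice-cold 5% TCA/pyrophosphate, filter-collected, 3H counted by scintillation.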

[3] = target: Human immunodeficiency virus type 1 reverse transcriptase (Human immunodeficiency virus 1) (UniProt Q72547); experiment: Inhibition of polymerase activity of HIV1 recombinant reverse transcriptase expressed in Escherichia coli at 50 uM
Outline: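 Single-concentration test: compounds at 50 on recombinant HIV-1 RT (66 kDa, E. coli-expressed from pUC12N, Sephadex G-25 fraction) polymerase activity. 50 mM Tris-HCl pH 7.8, 6 mM MgCl2, 1 mM DTT, 50 mM KCl, dTTP with [3H]dTTP, poly(rA)·oligo(dT) template-primer, 1 U enzyme; 30 min at 37 °C; TCA precipitation onto filters, incorporated 3H by scintillation counting.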

IC50 [2] | inhibition [3] | Compound | CC50 at 72 h [1]
2.2 µM | 63.6% | CO[C@@H]1O[C@H](COC(=O)c2nnn(Cc3ccccc3)c2C)[C@H]2OC(C)(C)O[C@@H]12 | 837 µM
 | 45.6% | Cc1c(C(=O)OC[C@H]2O[C@H](O)[C@H](O)[C@@H](O)[C@H]2O)nnn1Cc1ccccc1 | 25600 µM
 | 36.2% | Cc1c(C(=O)OC[C@H]2O[C@H](O)[C@H](O)[C@H]2OCc2ccccc2)nnn1Cc1ccccc1 | 596 µM
5 µM | 64.7% | Cc1c(C(=O)O[C@@H]2[C@H]3OC(C)(C)O[C@H]3O[C@@H]2[C@H]2COC(C)(C)O2)nnn1Cc1ccccc1 | 208 µM
 | 35.8% | Cc1c(C(=O)OC[C@@]2(O)OC[C@@H](O)[C@@H](O)[C@@H]2O)nnn1Cc1ccccc1 | 800 µM
 | 45.6% | Cc1c(C(=O)O[C@H]2[C@H](O)[C@H](O)CO[C@]2(O)CO)nnn1Cc1ccccc1 | 649 µM
 | 33.2% | Cc1c(C(=O)OC[C@H]2O[C@@H](O)[C@H](O)[C@@H]2O)nnn1Cc1ccccc1 | 1170 µM
1.98 µM | 65.4% | Cc1c(C(=O)OC[C@H]2O[C@@H]3OC(C)(C)O[C@@H]3[C@H]2OCc2ccccc2)nnn1Cc1ccccc1 | 724 µM
 | 43.5% | Cc1c(C(=O)O[C@H]2[C@@H]3OC(C)(C)O[C@@H]3CO[C@]23COC(C)(C)O3)nnn1Cc1ccccc1 | 2750 µM
 | 35.9% | Cc1c(C(=O)O[C@H]2[C@H](O)[C@@H](CO)OC(O)[C@@H]2O)nnn1Cc1ccccc1 (some centres not stated) | 1800 µM
 | 14% | Cc1c(C(=O)O[C@H]2[C@@H](O)[C@H](O)O[C@H](CO)[C@H]2O)nnn1Cc1ccccc1 | 1440 µM
 | 28.8% | Cc1c(C(=O)OC[C@H]2O[C@@H]3OC(C)(C)O[C@@H]3[C@H]3OC(C)(C)O[C@H]32)nnn1Cc1ccccc1 | 123 µM
 |  | Cc1cn([C@H]2C[C@H](N=[N+]=[N-])[C@@H](CO)O2)c(=O)[nH]c1=O [ZIDOVUDINE] | 126 µM
 | 47.9% | Cc1c(C(=O)OC[C@@]23OC[C@H]4OC(C)(C)O[C@H]4[C@@H]2OC(C)(C)O3)nnn1Cc1ccccc1 | 3380 µM
 | 3% | Cc1c(C(=O)O[C@H]2[C@H]3OC(C)(C)O[C@H]3O[C@@H]2[C@H]2COC(C)(C)O2)nnn1Cc1ccccc1 | 3530 µM

From ChEMBL document CHEMBL1152863, “Synthesis, HIV-RT inhibitory activity and SAR of 1-benzyl-1H-1,2,3-triazole derivatives of carbohydrates” (Eur J Med Chem, 2009)
